Laboratory results from ChEMBL document CHEMBL4831535, “Reducing the Toxicity of Designer Aminoglycosides as Nonsense Mutation Readthrough Agents for Therapeutic Targets” (ACS Med Chem Lett, 2021).
Activity calls are given as the source filed them. The calls are words filed in the database; no cut-off is given here.

Key:
Assay type in all cases: cell-based
[1] = test system: DMS-114; test: Cytotoxicity against human DMS-114 cells assessed as reduction in cell viability at up tp 500 ug/ml; details: dose 500 µg/ml
[2] = test system: Premature termination codon; test: Induction of read through activity at TP53 R213X mutant premature termination codon in human DMS-114 cells assessed as increase in production of full length p53 at 31 to 250 ug/ml measured after 48 hrs by capillary electrophoresis western analysis; details: dose 31-250 µg/ml
Summary of the method: (§1)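 DMS-114 cells exposed to a range of concentrations for 48 h. Full-length and truncated p53 measured by capillary electrophoresis western analysis, with vinculin as loading control. Full-length p53 expressed as a normalized percent amount.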

[3] = test system: Fibroblast; test: Cytotoxicity against human fibroblast assessed as reduction in cell viability at up to 0.5 mg/ml measured after 48 hrs by fluorescent live-cell promega ApoLive-glo multiplex assay
Summary of the method: (§2)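 Wild-type fibroblasts exposed to a range of concentrations for 48 h. Cell viability read out with the ApoLive-Glo Multiplex Assay.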

[4] = test system: Fibroblast; test: Cytotoxicity against human fibroblast assessed as reduction in cell viability at 1 mg/ml measured after 48 hrs by fluorescent live-cell promega ApoLive-glo multiplex assay relative to control; summary of the method: as §2
[5] = test system: Premature termination codon; test: Induction of read through activity at TP53 R213X mutant premature termination codon in human DMS-114 cells assessed as increase in production of full length p53 at 125 ug/ml measured after 48 hrs by capillary electrophoresis western analysis; details: dose 125.0 µg/ml; summary of the method: as §1
[6] = test system: Premature termination codon; test: Induction of read through activity at TP53 R213X mutant premature termination codon in human DMS-114 cells assessed as increase in production of full length p53 at 500 ug/ml measured after 48 hrs by capillary electrophoresis western analysis relative to control; details: dose 500.0 µg/ml; summary of the method: as §1
[7] = test system: Premature termination codon; test: Induction of read through activity at TP53 R213X mutant premature termination codon in human DMS-114 cells assessed as increase in production of full length p53 at up to 500 ug/ml measured after 48 hrs by capillary electrophoresis western analysis; details: dose microg/ml <=500, time 48.0 hrs; summary of the method: as §1
[8] = test system: Premature termination codon; test: Induction of read through activity at TP53 R213X mutant premature termination codon in human DMS-114 cells assessed as expression of full length p53 levels at 62 ug/ml measured after 48 hrs by capillary electrophoresis western analysis; details: dose 62.0 µg/ml; summary of the method: as §1
[9] = test system: DMS-114; test: Cytotoxicity against human DMS-114 cells assessed as reduction in cell viability at up to 62 ug/ml; details: dose <=62 µg/ml
[10] = test system: DMS-114; test: Cytotoxicity against human DMS-114 cells assessed as reduction in cell viability at 125 ug/ml; details: dose 125 µg/ml

SMILES | Activity [1] | Activity [3] | Activity [4] [%] | Activity [7] | further results
C[C@H](N)[C@H]1O[C@@H](O[C@@H]2[C@@H](O)[C@H](N)C[C@H](N)[C@H]2O[C@H]2O[C@H]([C@H](O)CO)[C@@H](O)[C@H](O)[C@H]2O)[C@H](O)[C@@H]1O | Non-Toxic | Non-Toxic | 15 |  | Activity [2]: Active
C[C@H](N)[C@H]1O[C@@H](O[C@@H]2[C@@H](O)[C@H](N)C[C@H](N)[C@H]2O[C@H]2O[C@H]([C@@H](C)O)[C@@H](O)[C@H](O)[C@H]2O)[C@H](O)[C@@H]1O | Non-Toxic | Non-Toxic |  |  | Activity [5]: Active; Activity [6]: 18%
C[C@H](N)[C@H]1O[C@@H](O[C@@H]2[C@@H](O)[C@H](N)C[C@H](N)[C@H]2O[C@H]2O[C@H]([C@@H](C)N)[C@@H](O)[C@H](O)[C@H]2O)[C@H](O)[C@@H]1O |  |  |  | inactive | 
C[C@H](N)[C@H]1O[C@@H](O[C@@H]2[C@@H](O)[C@H](N)C[C@H](N)[C@H]2O[C@H]2O[C@H]([C@H](C)O)[C@@H](O)[C@H](O)[C@H]2O)[C@H](O)[C@@H]1O | Non-Toxic |  |  | inactive | 
C[C@H](N)[C@H]1O[C@@H](O[C@@H]2[C@@H](O)[C@H](N)C[C@H](N)[C@@H]2O[C@H]2O[C@H]([C@@H](C)O)[C@@H](O)[C@H](O)[C@H]2N)[C@H](O)[C@@H]1O |  |  | 50 |  | Activity [8]: Active; Activity [9]: Non-Toxic; Activity [10]: Toxic
